Experimental data taken from ChEMBL document CHEMBL1667802, “1H-imidazo[4,5-c]pyridine-4-carbonitrile as cathepsin S inhibitors: separation of desired cellular activity from undesired tissue accumulation through optimization of basic nitrogen pka” (Bioorg Med Chem Lett, 2011).

Assays:
Cathepsin B = Cathepsin B (Homo sapiens, UniProt P07858); assay: Inhibition of human cathepsin B
Cathepsin L2 = biological target: T1, Cathepsin L2 (Homo sapiens, UniProt O60911); assay: Inhibition of human cathepsin V
T1 sequence (O60911 whole entry): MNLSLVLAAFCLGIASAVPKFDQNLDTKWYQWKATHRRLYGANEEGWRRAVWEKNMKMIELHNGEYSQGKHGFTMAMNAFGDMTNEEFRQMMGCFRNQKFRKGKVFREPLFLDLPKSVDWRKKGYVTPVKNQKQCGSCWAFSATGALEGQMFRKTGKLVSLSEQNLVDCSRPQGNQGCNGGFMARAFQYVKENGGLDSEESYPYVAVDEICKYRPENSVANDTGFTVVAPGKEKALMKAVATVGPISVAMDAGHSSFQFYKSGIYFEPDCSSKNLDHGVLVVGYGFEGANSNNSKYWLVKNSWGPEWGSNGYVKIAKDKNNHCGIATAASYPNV

Procathepsin L = Procathepsin L (Homo sapiens, UniProt P07711); assay: Inhibition of human cathepsin L
Plasma = assay: Drug level in C57BI/6 mouse plasma at 30 mg/kg, po; type: ADME, organism-based; parameters: dose 30 mg/kg, route oral; conditions: in vivo
Spleen = assay: Drug level in C57BI/6 mouse spleen at 30 mg/kg, po; type: ADME, organism-based; parameters: dose 30 mg/kg, route oral; conditions: in vivo, read-out: Drug uptake
[1] = Ratio of drug level in spleen to plasma in C57BI/6 mouse at 30 mg/kg, po; type: ADME, organism-based; parameters: dose 30 mg/kg, route oral
Method in brief: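 HCl salt given by oral gavage at 30 mg/kg in 0.5% gelatin, 5% mannitol in water to C57Bl/6 mice of 18–25 g. Blood and spleen collected 2 h after dosing and total compound level measured in each. Ratio taken as total spleen over total plasma concentration.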

Cathepsin S [2] = biological target: T2, Cathepsin S (Homo sapiens, UniProt P25774); assay: Inhibition of human cathepsin S
Cathepsin S [3] = biological target: T2, Cathepsin S; assay: Inhibition of cathepsin S in human JY cells assessed as accumulation of lip10 by Western blot analysis; type: cell-based
Cathepsin K = biological target: T3, Cathepsin K (Homo sapiens, UniProt P43235); assay: Inhibition of human cathepsin K
T3 sequence (P43235 whole entry): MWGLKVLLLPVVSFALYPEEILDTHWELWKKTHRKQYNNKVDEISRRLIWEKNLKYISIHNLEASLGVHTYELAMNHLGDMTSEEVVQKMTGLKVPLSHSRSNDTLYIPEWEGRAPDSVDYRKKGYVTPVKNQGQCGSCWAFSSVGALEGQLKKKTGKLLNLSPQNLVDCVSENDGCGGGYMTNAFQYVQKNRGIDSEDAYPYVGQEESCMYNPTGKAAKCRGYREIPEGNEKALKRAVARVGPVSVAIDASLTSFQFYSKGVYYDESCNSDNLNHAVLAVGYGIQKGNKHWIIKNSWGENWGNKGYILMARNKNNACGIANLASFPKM

[4] = Dissociation constant, pKa of the compound; type: physicochemical
Cathepsin S [5] = biological target: Cathepsin S (Mus musculus, UniProt O70370); assay: Inhibition of mouse cathepsin S
[6] = Clearance in C57 mouse at 2 mg/kg, iv or 10 mg/kg, po; type: ADME, organism-based; conditions: in vivo
Method in brief: (§1)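 Pharmacokinetics in male C57 mice, Sprague Dawley rats and Cynomolgus monkeys. Dosing was 2 mg/kg iv and 10 mg/kg po, with oral vehicle gelatin/mannitol. Parameters reported are clearance, Vss, Cmax and oral bioavailability (F %).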

[7] = Clearance in Sprague-Dawley rat at 2 mg/kg, iv or 10 mg/kg, po; type: ADME, organism-based; conditions: in vivo; method in brief: as §1
[8] = Clearance in cynomolgus monkey at 2 mg/kg, iv or 10 mg/kg, po; type: ADME, organism-based, Macaca fascicularis; conditions: in vivo; method in brief: as §1
[9] = Volume of distribution at steady state in C57 mouse at 2 mg/kg, iv or 10 mg/kg, po; type: ADME, organism-based; conditions: in vivo, read-out: Vdss; method in brief: as §1
[10] = Volume of distribution at steady state in Sprague-Dawley rat at 2 mg/kg, iv or 10 mg/kg, po; type: ADME, organism-based; conditions: in vivo, read-out: Vdss; method in brief: as §1
[11] = Volume of distribution at steady state in cynomolgus monkey at 2 mg/kg, iv or 10 mg/kg, po; type: ADME, organism-based, Macaca fascicularis; conditions: in vivo, read-out: Vdss; method in brief: as §1
[12] = Cmax in C57 mouse at 2 mg/kg, iv or 10 mg/kg, po; type: ADME, organism-based; conditions: in vivo; method in brief: as §1
[13] = Cmax in Sprague-Dawley rat at 2 mg/kg, iv or 10 mg/kg, po; type: ADME, organism-based; conditions: in vivo; method in brief: as §1
[14] = Cmax in cynomolgus monkey at 2 mg/kg, iv or 10 mg/kg, po; type: ADME, organism-based, Macaca fascicularis; conditions: in vivo; method in brief: as §1
[15] = Oral bioavailability in C57 mouse at 2 mg/kg, iv or 10 mg/kg, po; type: ADME, organism-based; conditions: in vivo; method in brief: as §1
[16] = Oral bioavailability in Sprague-Dawley rat at 2 mg/kg, iv or 10 mg/kg, po; type: ADME, organism-based; conditions: in vivo; method in brief: as §1
[17] = Oral bioavailability in cynomolgus monkey at 2 mg/kg, iv or 10 mg/kg, po; type: ADME, organism-based, Macaca fascicularis; conditions: in vivo; method in brief: as §1
[18] = Drug level in C57BI/6 mouse plasma at 30 mg/kg, po after 4 hrs; type: ADME, organism-based; parameters: dose 30 mg/kg, route oral
[19] = Drug level in C57BI/6 mouse spleen at 30 mg/kg, po after 4 hrs; type: ADME, organism-based; parameters: dose 30 mg/kg, route oral; conditions: read-out: Drug uptake
[20] = Ratio of drug level in spleen to plasma in C57BI/6 mouse at 30 mg/kg, po after 4 hrs; type: ADME, organism-based; parameters: dose 30 mg/kg, route oral
Method in brief: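 Male or female unspecified 18–25 g C57Bl/6 mice received the HCl salt at 30 mg/kg by oral gavage in 0.5% gelatin, 5% mannitol in water. Blood and spleen were collected after dosing and total compound levels measured. The spleen/plasma ratio was taken from total spleen and total plasma concentrations (nM).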

Liver microsomes [21] = assay: Stability in Sprague-Dawley rat liver microsome; type: ADME
[22] = Stability in C57 mouse liver microsome; type: ADME; conditions: microsomes
Liver microsomes [23] = assay: Stability in human liver microsome; type: ADME

T2 sequence (P25774 whole entry): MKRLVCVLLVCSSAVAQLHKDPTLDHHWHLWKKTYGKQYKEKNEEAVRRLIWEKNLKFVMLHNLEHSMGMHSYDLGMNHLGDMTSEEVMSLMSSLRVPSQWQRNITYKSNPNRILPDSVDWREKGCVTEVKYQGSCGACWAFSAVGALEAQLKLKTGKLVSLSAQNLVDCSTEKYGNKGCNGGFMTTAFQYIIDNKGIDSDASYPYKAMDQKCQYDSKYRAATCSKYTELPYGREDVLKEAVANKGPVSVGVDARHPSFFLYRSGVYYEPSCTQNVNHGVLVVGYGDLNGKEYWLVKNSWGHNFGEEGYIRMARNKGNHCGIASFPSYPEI
Sequence of Procathepsin L (P07711 whole entry): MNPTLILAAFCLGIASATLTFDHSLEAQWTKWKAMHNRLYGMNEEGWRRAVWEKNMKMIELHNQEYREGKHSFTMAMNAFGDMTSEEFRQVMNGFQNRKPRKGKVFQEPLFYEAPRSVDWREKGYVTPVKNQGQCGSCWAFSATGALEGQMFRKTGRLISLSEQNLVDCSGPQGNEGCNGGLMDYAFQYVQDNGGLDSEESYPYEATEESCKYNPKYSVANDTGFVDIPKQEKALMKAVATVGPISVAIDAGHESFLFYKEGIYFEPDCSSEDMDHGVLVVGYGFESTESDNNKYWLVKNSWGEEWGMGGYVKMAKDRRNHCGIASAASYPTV
Sequence of Cathepsin S (Mus musculus, UniProt O70370) (O70370 whole entry): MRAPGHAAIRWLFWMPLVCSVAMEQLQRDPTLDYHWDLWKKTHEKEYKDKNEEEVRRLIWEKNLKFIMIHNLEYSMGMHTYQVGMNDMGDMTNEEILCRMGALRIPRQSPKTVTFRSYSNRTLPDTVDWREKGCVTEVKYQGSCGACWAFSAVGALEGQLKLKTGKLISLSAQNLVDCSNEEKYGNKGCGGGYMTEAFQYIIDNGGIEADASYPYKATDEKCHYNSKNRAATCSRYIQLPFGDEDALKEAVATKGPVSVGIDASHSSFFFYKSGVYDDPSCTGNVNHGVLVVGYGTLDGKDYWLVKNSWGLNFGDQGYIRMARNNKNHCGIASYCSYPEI

Row | Compound | IC50 (Cathepsin B) | IC50 (Cathepsin L2) | IC50 (Procathepsin L) | concentration (Plasma) | concentration (Spleen) | Kp [1] | IC50 (Cathepsin S [2]) | IC50 (Cathepsin S [3]) | IC50 (Cathepsin K) | pKa [4] | also measured
1 | CCN1CCN(CCCOc2ccc(-c3cc4c(ncn4C)c(C#N)n3)cc2C(F)(F)F)CC1 | > 10000 nM | > 10000 nM | > 10000 nM | 0.09 µM | 4.57 µM | 51 |  |  |  |  | 
2 | CN1CCC(CCOc2ccc(-c3cc4c(ncn4C)c(C#N)n3)cc2C(F)(F)F)CC1 | > 10000 nM | > 10000 nM | > 10000 nM |  |  |  | 7.9 nM | 10 nM |  |  | 
3 | Cn1cnc2c(C#N)nc(-c3ccc(OCCC4CCN(Cc5ncco5)CC4)c(C(F)(F)F)c3)cc21 | > 10000 nM | > 10000 nM | > 10000 nM | 6.61 µM | 12.5 µM | 1.9 | 7.9 nM | 39 nM | 708 nM | 6.3 | IC50 (Cathepsin S [5]): 1.6 nM; clearance [6]: 13.9 mL/min/kg; clearance [7]: 73.8 mL/min/kg; clearance [8]: 10 mL/min/kg; Vd [9]: 1.48 L/kg; Vd [10]: 2.43 L/kg; Vd [11]: 0.6 L/kg; Cmax [12]: 3160 ng/mL; Cmax [13]: 9.64 ng/mL; Cmax [14]: 234 ng/mL; bioavailability [15]: 112%; bioavailability [16]: 3.6%; bioavailability [17]: 9%
4 | Cc1noc(C)c1CN1CCC(CCOc2ccc(-c3cc4c(ncn4C)c(C#N)n3)cc2C(F)(F)F)CC1 | > 10000 nM | > 10000 nM | > 10000 nM | 3.4 µM | 19.6 µM | 5.8 | 3.3 nM | 12 nM | 288 nM | 7.9 | 
5 | Cc1nnc(CN2CCC(CCOc3ccc(-c4cc5c(ncn5C)c(C#N)n4)cc3C(F)(F)F)CC2)o1 | > 10000 nM | > 10000 nM | > 10000 nM | 6.37 µM | 18.2 µM | 2.9 | 14.1 nM | 123 nM | 813 nM | 5.6 | 
6 | CC(=O)N1CCC(CCOc2ccc(-c3cc4c(ncn4C)c(C#N)n3)cc2C(F)(F)F)CC1 | > 10000 nM | > 10000 nM | > 10000 nM |  |  |  | 13 nM | 235 nM | 1910 nM |  | 
7 | CN(C)C(=O)CN1CCC(CCOc2ccc(-c3cc4c(ncn4C)c(C#N)n3)cc2C(F)(F)F)CC1 | > 10000 nM | > 10000 nM | > 10000 nM | 1.03 µM | 11.7 µM | 11.4 |  | 22 nM | 407 nM | 7.5 | clearance [6]: 79.4 mL/min/kg; clearance [7]: 93.5 mL/min/kg; Vd [9]: 6.17 L/kg; Vd [10]: 9.8 L/kg; Cmax [12]: 296 ng/mL; Cmax [13]: 13.4 ng/mL; bioavailability [15]: 62%; bioavailability [16]: 8.93%
8 | Cn1cnc2c(C#N)nc(-c3ccc(OCCC4CCN(S(C)(=O)=O)CC4)c(C(F)(F)F)c3)cc21 | > 10000 nM | > 10000 nM | > 10000 nM |  |  |  | 27 nM | 353 nM | 2340 nM |  | 
9 | CN(C)CCCOc1ccc(-c2cc3c(ncn3C)c(C#N)n2)cc1C(F)(F)F | > 10000 nM | > 10000 nM | > 10000 nM |  |  |  |  |  |  |  | concentration at 4 h [18]: 0.094 µM; concentration at 4 h [19]: 2.43 µM; Kp at 4 h [20]: 26
10 | Cn1cnc2c(C#N)nc(-c3ccc(OCCC4CCNCC4)c(C(F)(F)F)c3)cc21 | > 10000 nM | > 10000 nM | > 10000 nM |  |  |  |  |  |  |  | Stability (Liver microsomes [21]): Stable; Stability [22]: Stable; Stability (Liver microsomes [23]): Stable
11 | Cc1noc(CN2CCC(CCOc3ccc(-c4cc5c(ncn5C)c(C#N)n4)cc3C(F)(F)F)CC2)n1 | > 10000 nM | > 10000 nM | > 10000 nM | 5.66 µM | 4.09 µM | 0.7 | 18.6 nM | 294 nM | 1150 nM | 5.3 | 
